In brackets after ≈: the same amount, converted by molar mass. Activity calls are given as the source filed them. No cut-off for these calls is given here.
Key:
Escherichia coli [1] = test: Induction of morphological changes in Escherichia coli ML35p assessed as thin filamentous phenotype at MIC concentration after 18 hrs using propidium iodide/Syto9 staining by microscopic analysis; format: functional, organism-based
Outline: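 Incubated overnight (18 h) with peptide at its MIC, 37 °C, 200 rpm. Stained 15 min with PI (2.7 μM) and Syto 9 (6 μM), smeared, heat-fixed and imaged under Syto and PI filters. Untreated cells as control.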

Escherichia coli [2] = test: Drug uptake in Escherichia coli ML35p inner membrane assessed as increase in fluorescence of propidium iodide at 10 uM measured for 10 mins; format: ADME, organism-based; conditions: in vivo
Outline: (§1)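 PI uptake: mid-log cells washed and resuspended in 5 mM glucose/5 mM HEPES pH 7.2. Peptide added to 10 μM final, with 2.7 μM propidium iodide. Fluorescence (ex 535 nm, em 617 nm) followed for 10 min; lag before rise read from trace.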

Escherichia coli [3] = test: Drug uptake in Escherichia coli ML35p outer membrane assessed as increase in fluorescence of N-phenylnaphthylamine at 10 uM measured for 10 mins; format: ADME, organism-based; conditions: in vivo
Outline: (§2)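 NPN uptake: mid-log cells washed and resuspended in 5 mM glucose/5 mM HEPES pH 7.2. Peptide added to 10 μM final, with 10 μM NPN. Fluorescence (ex 350 nm, em 420 nm) monitored for 10 min.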

Staphylococcus aureus [4] = test: Antibacterial activity against vancomycin/methicillin-resistant Staphylococcus aureus ATCC 700699 after 18 hrs; format: functional; conditions: ATCC 700699, 18 h
Outline: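 Modified broth microdilution for cationic peptides. Overnight cells were diluted in Mueller Hinton broth to 10⁵ CFU/mL, and peptide was added from a 10× stock in 0.2% BSA/0.01% acetic acid. MIC = lowest concentration inhibiting measurable growth. Triplicates, repeated at least twice.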

Escherichia coli [5] = test: Antibacterial activity against Escherichia coli ML35p after 18 hrs; format: functional
Outline: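 Broth microdilution, modified MIC method for cationic peptides. Overnight culture diluted in Mueller Hinton broth to 10⁵ CFU/mL; peptide added from 10× stock in 0.2% BSA/0.01% acetic acid. MIC = lowest concentration inhibiting measurable growth. Triplicates, repeated at least twice.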

Escherichia coli [6] = test: Ratio of MBC to MIC for Escherichia coli ML35p; format: functional
Outline: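 MBC per CLSI: 100 μL from each clear MIC well plated on MH agar in triplicate, 18 h incubation; MBC = lowest concentration preventing growth of 99.9% of bacteria. Ratio taken as MBC/MIC. Two independent experiments in triplicate.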

Escherichia coli [7] = test: Antibacterial activity against Escherichia coli ML35p assessed as reduction of colony forming units at 4 times MIC concentration after 40 mins; format: functional; set-up: scale not given: the % may be the effect or the level left
Outline: (§3)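 Time-kill: overnight culture diluted in MH broth to 10⁵ CFU/mL. 1 mL exposed to peptide at 4× MIC, or water as control, at 37 °C, 200 rpm. At time points, aliquots diluted and plated on MH agar. Colonies counted after 20 h at 37 °C. Time to ~95% kill estimated.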

Escherichia coli [8] = test: Antibacterial activity against Escherichia coli ML35p assessed as reduction of colony forming units at 4 times MIC concentration after 5 mins; format: functional; set-up: scale not given: the % may be the effect or the level left; outline: as §3
Staphylococcus aureus [9] = test: Ratio of MBC to MIC for vancomycin/methicillin-resistant Staphylococcus aureus ATCC 700699; format: functional
Outline: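 For MBC, 100 μL from each clear well was plated on MH agar in triplicate and incubated for 18 h. MBC = lowest concentration preventing growth of 99.9% of bacteria. The ratio is MBC divided by MIC. Two independent experiments.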

Escherichia coli [10] = test: Antibacterial activity against Escherichia coli ML35p assessed as reduction of colony forming units at 4 times MIC concentration after 20 mins; format: functional; set-up: scale not given: the % may be the effect or the level left; outline: as §3
Escherichia coli [11] = test: Drug uptake in Escherichia coli ML35p inner membrane assessed as time required to permeabilize to inner membrane at 10 uM; format: ADME, organism-based; conditions: in vivo; outline: as §1
Escherichia coli [12] = test: Drug uptake in Escherichia coli ML35p outer membrane assessed as time required to permeabilize to outer membrane at 10 uM; format: ADME, organism-based; conditions: in vivo; outline: as §2
Escherichia coli [13] = test: Drug uptake in Escherichia coli ML35p inner membrane assessed as lag time at 10 uM; format: ADME, organism-based; conditions: in vivo; outline: as §1

SMILES: CC(=O)NCC(=O)N[C@H](CCCCN)C(=O)N/C(=C/c1ccccc1)C(=O)N[C@@H](Cc1c[nH]cn1)C(=O)N[C@H](CCCCN)C(=O)N/C(=C\c1ccccc1)C(=O)N[C@@H](Cc1c[nH]c2ccccc12)C(=O)N[C@@H](C)C(=O)NCCCC[C@@H](NC(=O)[C@H](C)NC(=O)[C@H](Cc1c[nH]c2ccccc12)NC(=O)/C(=C\c1ccccc1)NC(=O)[C@@H](CCCCN)NC(=O)[C@H](Cc1c[nH]cn1)NC(=O)/C(=C\c1ccccc1)NC(=O)[C@@H](CCCCN)NC(=O)CNC(C)=O)C(N)=O
- Activity (Escherichia coli [1]): Active

SMILES: CC(=O)NCC(=O)N[C@@H](CCCCN)C(=O)N/C(=C/c1ccccc1)C(=O)N[C@@H](Cc1c[nH]cn1)C(=O)N[C@@H](CCCCN)C(=O)N/C(=C\c1ccccc1)C(=O)N[C@@H](Cc1c[nH]c2ccccc12)C(=O)N[C@@H](C)C(=O)NCCCC[C@H](NC(=O)[C@H](C)NC(=O)[C@H](Cc1c[nH]c2ccccc12)NC(=O)/C(=C\c1ccccc1)NC(=O)[C@H](CCCCN)NC(=O)[C@H](Cc1c[nH]cn1)NC(=O)/C(=C\c1ccccc1)NC(=O)[C@H](CCCCN)NC(=O)CNC(C)=O)C(N)=O [listing 1 of 2 here]
- Drug uptake (Escherichia coli [2]): Not Active
- Drug uptake (Escherichia coli [3]): Active

SMILES: CC(=O)NCC(=O)N[C@@H](Cc1c[nH]cn1)C(=O)N[C@H](CCCCN)C(=O)N/C(=C\c1ccccc1)C(=O)N[C@@H](Cc1c[nH]c2ccccc12)C(=O)N[C@@H](C)C(=O)NCCCC[C@@H](NC(=O)[C@H](C)NC(=O)[C@H](Cc1c[nH]c2ccccc12)NC(=O)/C(=C\c1ccccc1)NC(=O)[C@@H](CCCCN)NC(=O)[C@H](Cc1c[nH]cn1)NC(=O)CNC(C)=O)C(N)=O
- MIC (Staphylococcus aureus [4]): > 100 µM
- MIC (Escherichia coli [5]): > 100 µM

SMILES: CC(=O)NCC(=O)N[C@@H](CCCCN)C(=O)N/C(=C/c1ccccc1)C(=O)N[C@@H](Cc1c[nH]cn1)C(=O)N[C@@H](CCCCN)C(=O)N/C(=C\c1ccccc1)C(=O)N[C@@H](Cc1c[nH]c2ccccc12)C(=O)N[C@@H](C)C(=O)NCCCC[C@H](NC(=O)[C@H](C)NC(=O)[C@H](Cc1c[nH]c2ccccc12)NC(=O)/C(=C\c1ccccc1)NC(=O)[C@H](CCCCN)NC(=O)[C@H](Cc1c[nH]cn1)NC(=O)/C(=C\c1ccccc1)NC(=O)[C@H](CCCCN)NC(=O)CNC(C)=O)C(N)=O [listing 2 of 2 here]
- Ratio (Escherichia coli [6]): 1.5
- MIC (Staphylococcus aureus [4]): > 100 µM
- Activity (Escherichia coli [7]): 95%
- MBC (Escherichia coli [5]): 15 µM (≈ 33.4 µg/mL)
- MIC (Escherichia coli [5]): 10 µM (≈ 22.3 µg/mL)
- Activity (Escherichia coli [8]): 50%

SMILES: CC(=O)NCC(=O)N/C(=C/c1ccccc1)C(=O)N[C@@H](CCCNC(=N)N)C(=O)N[C@@H](CCCCN)C(=O)N/C(=C/c1ccccc1)C(=O)N[C@@H](Cc1c[nH]cn1)C(=O)N[C@@H](CCCCN)C(=O)N/C(=C\c1ccccc1)C(=O)N[C@@H](Cc1c[nH]c2ccccc12)C(=O)N[C@@H](C)C(=O)NCCCC[C@H](NC(=O)[C@H](C)NC(=O)[C@H](Cc1c[nH]c2ccccc12)NC(=O)/C(=C\c1ccccc1)NC(=O)[C@H](CCCCN)NC(=O)[C@H](Cc1c[nH]cn1)NC(=O)/C(=C\c1ccccc1)NC(=O)[C@H](CCCCN)NC(=O)[C@H](CCCNC(=N)N)NC(=O)/C(=C\c1ccccc1)NC(=O)CNC(C)=O)C(N)=O [listing 1 of 2 here]
- Ratio (Escherichia coli [6]): 2
- MBC (Staphylococcus aureus [4]): 7.5 µM (≈ 21.2 µg/mL)
- MIC (Staphylococcus aureus [4]): 5 µM (≈ 14.1 µg/mL)
- MBC (Escherichia coli [5]): 5 µM (≈ 14.1 µg/mL)
- MIC (Escherichia coli [5]): 2.5 µM (≈ 7.07 µg/mL)
- Activity (Escherichia coli [8]): 96%
- Ratio (Staphylococcus aureus [9]): 1.5

SMILES: CC(=O)NCC(=O)N[C@@H](CCCNC(=N)N)C(=O)N[C@H](CCCCN)C(=O)N/C(=C/c1ccccc1)C(=O)N[C@@H](Cc1c[nH]cn1)C(=O)N[C@H](CCCCN)C(=O)N/C(=C\c1ccccc1)C(=O)N[C@@H](Cc1c[nH]c2ccccc12)C(=O)N[C@@H](C)C(=O)NCCCC[C@@H](NC(=O)[C@H](C)NC(=O)[C@H](Cc1c[nH]c2ccccc12)NC(=O)/C(=C\c1ccccc1)NC(=O)[C@@H](CCCCN)NC(=O)[C@H](Cc1c[nH]cn1)NC(=O)/C(=C\c1ccccc1)NC(=O)[C@@H](CCCCN)NC(=O)[C@@H](CCCNC(=N)N)NC(=O)CNC(C)=O)C(N)=O
- Activity (Escherichia coli [1]): Active

SMILES: CC(=O)NCC(=O)N[C@H](CCCCN)C(=O)N/C(=C\c1ccccc1)C(=O)N[C@@H](Cc1c[nH]c2ccccc12)C(=O)N[C@@H](C)C(=O)NCCCC[C@@H](NC(=O)[C@H](C)NC(=O)[C@H](Cc1c[nH]c2ccccc12)NC(=O)/C(=C\c1ccccc1)NC(=O)[C@@H](CCCCN)NC(=O)CNC(C)=O)C(N)=O [PEPTIDE A]
- MIC (Staphylococcus aureus [4]): > 100 µM
- MIC (Escherichia coli [5]): > 100 µM

SMILES: CC(=O)NCC(=O)N/C(=C/c1ccccc1)C(=O)N[C@@H](CCCNC(=N)N)C(=O)N[C@H](CCCCN)C(=O)N/C(=C/c1ccccc1)C(=O)N[C@@H](Cc1c[nH]cn1)C(=O)N[C@H](CCCCN)C(=O)N/C(=C\c1ccccc1)C(=O)N[C@@H](Cc1c[nH]c2ccccc12)C(=O)N[C@@H](C)C(=O)NCCCC[C@@H](NC(=O)[C@H](C)NC(=O)[C@H](Cc1c[nH]c2ccccc12)NC(=O)/C(=C\c1ccccc1)NC(=O)[C@@H](CCCCN)NC(=O)[C@H](Cc1c[nH]cn1)NC(=O)/C(=C\c1ccccc1)NC(=O)[C@@H](CCCCN)NC(=O)[C@@H](CCCNC(=N)N)NC(=O)/C(=C\c1ccccc1)NC(=O)CNC(C)=O)C(N)=O
- Activity (Escherichia coli [1]): Active

SMILES: CC(=O)NCC(=O)N[C@@H](CCCNC(=N)N)C(=O)N[C@@H](CCCCN)C(=O)N/C(=C/c1ccccc1)C(=O)N[C@@H](Cc1c[nH]cn1)C(=O)N[C@@H](CCCCN)C(=O)N/C(=C\c1ccccc1)C(=O)N[C@@H](Cc1c[nH]c2ccccc12)C(=O)N[C@@H](C)C(=O)NCCCC[C@H](NC(=O)[C@H](C)NC(=O)[C@H](Cc1c[nH]c2ccccc12)NC(=O)/C(=C\c1ccccc1)NC(=O)[C@H](CCCCN)NC(=O)[C@H](Cc1c[nH]cn1)NC(=O)/C(=C\c1ccccc1)NC(=O)[C@H](CCCCN)NC(=O)[C@H](CCCNC(=N)N)NC(=O)CNC(C)=O)C(N)=O [listing 1 of 2 here]
- Drug uptake (Escherichia coli [2]): Not Active
- Drug uptake (Escherichia coli [3]): Active

SMILES: CC(=O)NCC(=O)N[C@@H](CCCNC(=N)N)C(=O)N[C@@H](CCCCN)C(=O)N/C(=C/c1ccccc1)C(=O)N[C@@H](Cc1c[nH]cn1)C(=O)N[C@@H](CCCCN)C(=O)N/C(=C\c1ccccc1)C(=O)N[C@@H](Cc1c[nH]c2ccccc12)C(=O)N[C@@H](C)C(=O)NCCCC[C@H](NC(=O)[C@H](C)NC(=O)[C@H](Cc1c[nH]c2ccccc12)NC(=O)/C(=C\c1ccccc1)NC(=O)[C@H](CCCCN)NC(=O)[C@H](Cc1c[nH]cn1)NC(=O)/C(=C\c1ccccc1)NC(=O)[C@H](CCCCN)NC(=O)[C@H](CCCNC(=N)N)NC(=O)CNC(C)=O)C(N)=O [listing 2 of 2 here]
- Ratio (Escherichia coli [6]): 2
- MIC (Staphylococcus aureus [4]): > 100 µM
- Activity (Escherichia coli [10]): 95%
- MBC (Escherichia coli [5]): 10 µM (≈ 25.4 µg/mL)
- MIC (Escherichia coli [5]): 5 µM (≈ 12.7 µg/mL)
- Activity (Escherichia coli [8]): 50%

SMILES: CC(=O)NCC(=O)N/C(=C/c1ccccc1)C(=O)N[C@@H](CCCNC(=N)N)C(=O)N[C@@H](CCCCN)C(=O)N/C(=C/c1ccccc1)C(=O)N[C@@H](Cc1c[nH]cn1)C(=O)N[C@@H](CCCCN)C(=O)N/C(=C\c1ccccc1)C(=O)N[C@@H](Cc1c[nH]c2ccccc12)C(=O)N[C@@H](C)C(=O)NCCCC[C@H](NC(=O)[C@H](C)NC(=O)[C@H](Cc1c[nH]c2ccccc12)NC(=O)/C(=C\c1ccccc1)NC(=O)[C@H](CCCCN)NC(=O)[C@H](Cc1c[nH]cn1)NC(=O)/C(=C\c1ccccc1)NC(=O)[C@H](CCCCN)NC(=O)[C@H](CCCNC(=N)N)NC(=O)/C(=C\c1ccccc1)NC(=O)CNC(C)=O)C(N)=O [listing 2 of 2 here]
- Time (Escherichia coli [11]): 230 s
- Time (Escherichia coli [12]): 150 s
- Drug uptake (Escherichia coli [2]): Active
- Time (Escherichia coli [13]): 2.5 min
- Drug uptake (Escherichia coli [3]): Active

Source: ChEMBL document CHEMBL1250477, “Reverse engineering truncations of an antimicrobial peptide dimer to identify the origins of potency and broad spectrum of action” (J Med Chem, 2010)
